High-throughput results as filed in PubChem.
The list is not random: actives were taken first. Their share in the collection is about 2.3%.
TRPC4 inh – inhibitors of mouse TRPC4 channel | Q9QUQ5 | HEK293 TRPC4beta/mu-opioid, DAMGO-evoked Fluo4 calcium flux; hits give low values | B-score at 10 µM | hit rate 0.39% among 300,000 | AID 2247;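 active means B-score over 3 SD under the library average, no early fluorescence shift, positive overall ratio signal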
Target sequence (Q9QUQ5 whole entry, looked up): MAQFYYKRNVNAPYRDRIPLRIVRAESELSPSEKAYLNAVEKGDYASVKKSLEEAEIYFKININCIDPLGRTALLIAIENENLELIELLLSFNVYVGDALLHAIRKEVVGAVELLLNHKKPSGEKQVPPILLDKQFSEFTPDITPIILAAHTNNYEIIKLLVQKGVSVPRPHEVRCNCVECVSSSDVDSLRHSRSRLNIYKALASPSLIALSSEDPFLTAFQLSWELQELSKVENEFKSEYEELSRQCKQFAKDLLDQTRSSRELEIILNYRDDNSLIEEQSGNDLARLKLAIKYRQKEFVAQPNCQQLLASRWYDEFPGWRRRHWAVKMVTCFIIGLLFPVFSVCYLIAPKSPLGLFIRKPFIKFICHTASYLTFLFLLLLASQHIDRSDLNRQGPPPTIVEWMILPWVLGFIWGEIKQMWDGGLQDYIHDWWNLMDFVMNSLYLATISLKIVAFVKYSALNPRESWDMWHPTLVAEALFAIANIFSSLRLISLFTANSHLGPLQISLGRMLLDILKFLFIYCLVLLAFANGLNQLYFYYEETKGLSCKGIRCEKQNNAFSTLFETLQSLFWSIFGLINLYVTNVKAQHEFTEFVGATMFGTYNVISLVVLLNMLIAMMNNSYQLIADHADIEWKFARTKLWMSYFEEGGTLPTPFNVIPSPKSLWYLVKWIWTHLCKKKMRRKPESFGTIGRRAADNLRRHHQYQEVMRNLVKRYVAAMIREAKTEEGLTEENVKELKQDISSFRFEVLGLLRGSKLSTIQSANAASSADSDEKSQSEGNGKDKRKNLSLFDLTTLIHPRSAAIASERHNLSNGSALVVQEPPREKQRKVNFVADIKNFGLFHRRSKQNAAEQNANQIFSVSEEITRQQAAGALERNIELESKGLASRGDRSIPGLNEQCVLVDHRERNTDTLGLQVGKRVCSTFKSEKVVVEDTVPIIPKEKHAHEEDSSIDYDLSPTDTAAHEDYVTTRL
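Material: HEK293 cells with stable TRPC4beta plus mu-opioid receptor expression; probe or stimulus: DAMGO in two steps, submaximal then maximal; technique: Fluo4 calcium fluorescence by kinetic imaging, 5 s 1 Hz baseline; measure: integrated fluorescence ratio relative to baseline, converted to per-well B score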
TRPC6 inhibitor – mouse TRPC6 channel inhibition; hit rate 1.1% among 310,000; Q61143; AID 2553; B-score at 10 µM; HEK293-TRPC6, membrane potential dye, ACh-evoked depolarization; hits give low values;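 active means B-score under library mean minus 3 SD, initial fluorescence not abnormally high, positive integrated signal ratio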;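 further: B-score derived from integrated fluorescence ratio over the kinetic read; more negative B-score means stronger inhibition of depolarization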
TRPC4 agonist – activators of mouse TRPC4 channel; HEK293 TRPC4beta/mu-opioid, Fluo4 calcium fluorescence; hits give high values; B-score at 10 µM; hit rate 0.49% among 310,000;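 active means B-score above 5 SD of library B-scores, and initial fluorescence ratio not above library mean plus 5 SD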;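 further: positive B-score marks a calcium rise read as TRPC4 activation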
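Technique: kinetic Fluo4 calcium fluorescence; Test system: TRPC4beta and mu-opioid receptor HEK293 stable cells; Measure: B-scored integrated calcium fluorescence ratio; Benchmarks: low control buffer alone, high control maximal DAMGO; Schedule: 45 min room-temperature Fluo4 loading, 110 s read.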
TRPC6 act – activators of mouse TRPC6 channel. B-score at 10 µM. HEK293-TRPC6 membrane potential dye fluorescence; hits give high values. Q61143. hit rate 0.13% among 310,000;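 active means B-score of the integrated fluorescence ratio above library mean plus 3 SD, and starting fluorescence ratio within library mean plus 5 SD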;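 further: higher score means more depolarization so channel activation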
TRPC4 potent – allosterically enhances the mouse TRPC4 cation channel. hit rate 0.42% among 310,000. Q9QUQ5. HEK293 TRPC4beta/mu-opioid, DAMGO EC20, Fluo-4 Ca2+ flux; hits give high values. AID 2227. B-score at 10 µM;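 active means B-score of calcium response area above 5 SD of library B-scores, with initial fluorescence ratio within 5 SD of library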;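 further: B-score of integrated fluorescence ratio over time as area under calcium response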
An asterisk follows results filed as active; i = inactive.

SMILES	TRPC4 inh	TRPC6 inhibitor	TRPC4 agonist	TRPC6 act	TRPC4 potent
CCCc1cc(C(=O)N2CCCC(Nc3ccc(C)c(C)c3)C2)n(C)n1 (centres undefined)	i	i	i	i	i
COc1ccc(CCNC(=O)CN2C(=O)COc3ccc(S(=O)(=O)N4CCCC4)cc32)c(OC)c1	i	i	i	i	i
Cc1ccc2oc(C(=O)N(Cc3ccccc3)C3CCS(=O)(=O)C3)c(C)c2c1 (centres undefined)	i	i	43*	i	i
CCOc1ccc(NC(=O)c2c[nH]n3c(=O)cc(C4CCN(C(=O)OC(C)(C)C)CC4)nc23)cc1	-7*	i	i	i	i
O=C(N/C(=C\c1ccccc1)C(=O)N1CCOCC1)c1cccc(Br)c1	i	i	i	i	i
CCNc1nc(CSc2ccccc2)nc2sc(C)c(C)c12	i	i	i	i	i
Cc1csc(NC(=O)CCC(=O)N(CC(=O)NC2CCCCC2)c2ccccc2)n1	i	i	i	i	i
O=S(=O)(c1ccccc1)[C@@]1(c2ccccc2)C[C@@H]2ON=C(c3cccc(-c4ccccc4)c3)[C@@H]2C1	i	i	i	i	i
O=C(NC1CCCCC1)C(c1ccc(F)cc1)N(CCN1CCOCC1)C(=O)c1ccc(-c2ccccc2)[nH]1 (centres undefined)	i	i	i	i	i
CCOc1ccccc1NC(=O)C(NCC1CCCCC1)c1ccccc1 (centres undefined)	i	i	i	i	i
CCOc1ccccc1OC(=O)c1cc2ccccc2oc1=O	i	i	i	i	i
O=C(c1cccc(NS(=O)(=O)c2ccc(F)c(F)c2)c1)N1CCN(Cc2ccccc2)CC1	i	i	81*	i	i
CCOC(=O)c1c(N)n(-c2ccc(N)cc2)c2nc3ccccc3nc12	i	i	i	i	i
O=C(CC1=NCCNC(c2ccccc2)C1)c1ccccc1O (centres undefined)	i	i	i	i	10*
CC1CC(C)CN(CCC(=O)Nc2cccc(Cl)c2)C1 (centres undefined)	i	i	60*	i	i
CCOC(=O)c1cc2c(=O)n3ccccc3nc2n(CCOC)c1=NC(=O)C(C)(C)C	i	i	152*	i	i
Cc1ccc(NS(=O)(=O)c2cc(C(=O)NCc3ccccn3)ccc2Cl)cc1C	i	i	i	i	11*
CCOc1ccc(-n2cc(-c3ccccc3)c3c(N4CCOCC4)ncnc32)cc1	i	i	i	i	16*
Cc1cc(Br)ccc1OCCCCNCCO	i	i	i	i	10*
CCCN1CCN(S(=O)(=O)c2ccc(-n3cnnn3)cc2)CC1	i	i	i	i	i
COC(=O)Nc1nn(-c2ccc(OC)cc2)c(=O)c(C#N)c1C	i	i	i	i	i
Cc1sc2ncnc(NCC3(N4CCOCC4)CCCCC3)c2c1C	i	i	i	i	i
CCCN(c1nc(C)cc(OC)n1)S(=O)(=O)c1ccccc1	-5*	i	i	i	i
CC(C)C1CC(CCNCc2ccc(N(C)C)cc2)(c2ccccc2)CCO1 (centres undefined)	i	i	100*	i	i
Cc1cc(-c2ccc(C)c(S(=O)(=O)NCCCN3CCCCCC3)c2)on1	i	i	i	i	10*
SMILES	TRPC4 inh	TRPC6 inhibitor	TRPC4 agonist	TRPC6 act	TRPC4 potent
CCc1ccc2nc(N=C(N)N)nc(C)c2c1	-8*	i	i	i	i
O=C(CN1CCN(Cc2cccc(F)c2)CC1)NCc1ccccc1	i	i	i	i	i
CCOC(=O)N1CCC(N2Cc3cccc(C(=O)NCc4ccc5c(c4)OCO5)c3C2=O)CC1	i	i	i	i	i
CCN(CC)CCOC(=O)c1cccc(OC)c1	i	i	80*	i	i
Cc1ccc(S(=O)(=O)Nc2ccc3c(c2)nc(CN2CCCC2)n3C)cc1	i	i	44*	i	i
O=[N+]([O-])c1ccccc1CN1CCN(S(=O)(=O)c2ccccc2)CC1	i	i	i	i	17*
CCOC(=O)N1CCC(n2c(SCC(=O)OCc3ccccc3)nc3ccsc3c2=O)CC1	i	i	i	i	i
O=C(C1CCN(S(=O)(=O)c2cccnc2)CC1)N1CCN(c2ccc(Cl)cc2)CC1	-6*	i	63*	i	i
Cc1ccc(NC(=O)c2ccccc2N2C(=O)C3C4C=CC(C5CC45)C3C2=O)cc1C (centres undefined)	i	i	i	i	i
CN(C)c1ccc(/C=N/NC(=O)c2sccc2-n2cccc2)cc1	i	i	i	i	i
COc1ccccc1C(=O)NNC1=C(C(=O)C(F)(F)F)CCC1	i	i	93*	i	i
O=C(CSc1nnc(-c2ccc(F)cc2)o1)N1CCCC1	i	i	i	i	i
CCCCN1C2=NC(c3ccccc3)CN2c2ccccc21 (centres undefined)	-6*	i	i	i	i
Cn1c(=O)c2c(nc(N3CCOCC3)n2CCc2ccccc2)n(C)c1=O	i	i	i	i	i
Cc1ccc(C(NC(=O)NC(C)c2ccccc2)C(Cl)(Cl)Cl)cc1F (centres undefined)	i	i	i	i	i
O=S(=O)(c1cc(Cl)c(Cl)cc1Cl)N1CCN2CCCC2C1 (centres undefined)	i	i	67*	i	i
COc1cc(C(=O)N(CCc2ccccc2)C2=CC3CCC(C2)N3C)cc(OC)c1OC (centres undefined)	-7*	i	i	i	i
CCOC(=O)C1(Cc2ccccc2)CCN(CC2CC=CCC2)CC1 (centres undefined)	-6*	i	i	i	i
O=C(OCCCCN1C(=O)c2ccccc2C1=O)c1ccc(S(=O)(=O)N2CCCC2)cc1	i	i	i	i	17*
Cc1ccccc1C(=O)Nc1ccc(C(=O)N/N=C/c2ccncc2)cc1	-6*	i	i	i	i
CN(Cc1ccccc1)C(=O)CCn1c(=O)c2cccn2c2cccnc21	i	i	i	i	i
CN1CCN(C2=C(NS(=O)(=O)c3cccs3)C(=O)c3ccccc3C2=O)CC1	i	i	i	i	i
CC(C)Cn1c(CN2CCN(C)C(CCO)C2)nc2ccccc21 (centres undefined)	i	i	i	i	19*
Cc1ccc2[nH]c3c(N4CCc5ccccc5C4)ncnc3c2c1	i	i	76*	i	i
CCCCN(C)CCNC(=O)c1cc2c(-c3cccc(OC)c3)nn(C)c2s1	i	i	i	i	25*
CCN1CCN(CCOc2ccc(Br)cc2C)CC1	i	i	i	i	i
CC(O)CSc1nc2c(c(=O)[nH]c(=O)n2C)n1CC(O)COc1ccccc1 (centres undefined)	i	i	i	i	i
Cc1ccc(OCCCc2c(C)n[nH]c2C)cc1	i	i	i	i	i
